Measurements: ChEMBL document CHEMBL1921719, “Synthesis and activity study of phosphonamidate dipeptides as potential inhibitors of VanX” (Bioorg Med Chem Lett, 2011)
≈ marks a conversion by molar mass, not a printed value.

Legend:
Staphylococcus aureus [1] = test: Antibacterial activity against Staphylococcus aureus ATCC 25923 after 24 hrs by macrodilution broth method; format: functional; settings: ATCC 25923, 24 h
Summary of the method: (§1)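 CLSI tube macrodilution broth method, with MIC as the read-out. Test strains were S. aureus ATCC 25923 and two clinical MRSA isolates. Cultures of about 10⁸ CFU/ml in Mueller–Hinton medium and phosphonamidate (2 mM stock in ddH₂O) were added in sequence to a vancomycin dilution series from 128 down to 0.125. Tubes were incubated for 24 h at 37 °C.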

Staphylococcus aureus [2] = test: Antibacterial activity against methicillin-resistant Staphylococcus aureus isolate 1 after 24 hrs by macrodilution broth method; format: functional; settings: isolate 1, 24 h; summary of the method: as §1
[3] = Inhibition of VanX using D-Ala-D-Ala as substrate preincubated for 30 mins before substrate addition measured after 150 secs by UV-Vis spectrometry
Summary of the method: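 The enzyme was recombinant VanX, expressed as an MBP fusion in E. coli BL21(DE3) at 30 °C with 1 mM IPTG induction for 75 min. It was purified on amylose resin, eluted with 20 mM Tris pH 7.6, 10 mM maltose and 200 mM NaCl. Thrombin then cleaved off the MBP, followed by a Q-Sepharose step. IC₅₀ was determined by a previously reported method.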

Staphylococcus aureus [4] = test: Antibacterial activity against methicillin-resistant Staphylococcus isolate 2 after 24 hrs by macrodilution broth method; format: functional; settings: isolate 2, 24 h; summary of the method: as §1
Staphylococcus aureus [5] = test: Antibacterial activity against Staphylococcus aureus ATCC 25923 after 24 hrs by macrodilution broth method relative to untreated control; format: functional
[6] = Partial competitive inhibition of VanX

Row | SMILES | MIC (Staphylococcus aureus [1]) [µg/mL] | MIC (Staphylococcus aureus [2]) [µg/mL] | IC50 [3] [µM] | MIC (Staphylococcus aureus [4]) [µg/mL] | fold change (FC) (Staphylococcus aureus [5]) | Ki [6] [µM]
1 | C[C@H](N)P(=O)(O)NCC(=O)O | 0.25 (≈ 1.37 µM) | 1 (≈ 5.49 µM) | 390 | 1 (≈ 5.49 µM) | 8 | 
2 | C[C@H](N)P(=O)(O)N[C@H](C)C(=O)O | 2 (≈ 10.2 µM) | 1 (≈ 5.1 µM) | 700 | 2 (≈ 10.2 µM) |  | 36
3 | CC(C)[C@@H](NP(=O)(O)[C@H](C)N)C(=O)O | 2 (≈ 8.92 µM) | 1 (≈ 4.46 µM) | 1120 | 2 (≈ 8.92 µM) |  | 
4 | CC(C)C[C@@H](NP(=O)(O)[C@H](C)N)C(=O)O | 2 (≈ 8.4 µM) | 1 (≈ 4.2 µM) | 2820 | 2 (≈ 8.4 µM) |  | 
5 | C[C@H](N)P(=O)(O)N[C@H](Cc1ccccc1)C(=O)O | 2 (≈ 7.35 µM) | 1 (≈ 3.67 µM) | 4130 | 2 (≈ 7.35 µM) |  | 
